# In ChEMBL document CHEMBL1773010, “Cytotoxic and apoptosis-inducing activities of limonoids from the seeds of Azadirachta indica (neem)” (J Nat Prod, 2011):
# Legend:
# Format in all cases: functional, cell-based
# SK-BR-3 = assay: Cytotoxicity against human SK-BR-3 cells assessed as cell viability after 48 hrs by MTT assay; conditions: SK-BR-3, 48 h
# Method in brief: (§1)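 Cells seeded at 3 × 10^3 per well and exposed to compounds from 1 × 10^-4 to 1 × 10^-6 M for 48 h. MTT was then added for 3 h, formazan dissolved in 0.04 M HCl in 2-propanol, and absorbance read at 570 nm against 630 nm. IC50 is the concentration giving 50% growth inhibition, from triplicate assays.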
# [1] = Cytotoxicity against human AZ-521 cells assessed as cell viability after 48 hrs by MTT assay; conditions: AZ-521, 48 h; method in brief: as §1
# [2] = Cytotoxicity against human CRL1579 cells assessed as cell viability after 48 hrs by MTT assay; method in brief: as §1
# A549 = assay: Cytotoxicity against human A549 cells assessed as cell viability after 48 hrs by MTT assay; conditions: A549, 48 h; method in brief: as §1
# HL-60 = assay: Cytotoxicity against human HL60 cells assessed as cell viability after 48 hrs by MTT assay; conditions: HL-60, 48 h; method in brief: as §1
Compound,IC50 (SK-BR-3) [µM],IC50 [1] [µM],IC50 [2] [µM],IC50 (A549) [µM],IC50 (HL-60) [µM]
CC(=O)O[C@H]1C[C@@H](OC(C)=O)[C@@]2(C)CO[C@@H]3[C@@H](O)[C@@]4(C)C5=CC[C@@H](c6ccoc6)[C@]5(C)CC[C@@H]4[C@]1(C)[C@@H]32,> 20,14.8,> 20,> 20,15.3
CCC(C)C(=O)O[C@H]1C[C@@H](OC(C)=O)[C@@]2(C)CO[C@H]3[C@H]4O[C@@H]5C[C@@H](c6ccoc6)C(C)=C5[C@@]4(C)[C@H](CC(=O)OC)[C@]1(C)[C@@H]32 (some centres undefined),> 20,> 20,> 20,> 20,17.1
CC(=O)O[C@@H]1C[C@H]2C(C)(C)C(=O)C=C[C@]2(C)[C@H]2CC[C@]3(C)C(=CC(=O)[C@H]3C3=CCOC3=O)[C@@]21C [AZADIRADIONOLIDE],11.5,> 20,> 20,> 20,> 20
CC(=O)O[C@@H]1C[C@H]2C(C)(C)C(=O)C=C[C@]2(C)[C@H]2CC[C@]3(C)C(=C(O)C(=O)[C@H]3c3ccoc3)[C@@]21C,> 20,> 20,> 20,> 20,> 20
C/C=C(/C)C(=O)O[C@H]1C[C@@H](OC(C)=O)[C@@]2(C)CO[C@H]3[C@H]4O[C@@H]5CC(=O)C(C)=C5[C@@]4(C)[C@H](CC(=O)OC)[C@]1(C)[C@@H]32,> 20,> 20,> 20,> 20,> 20
CC(=O)O[C@@H]1C[C@H]2C(C)(C)C(=O)C=C[C@]2(C)[C@H]2CC[C@]3(C)C(=CC(=O)[C@]3(O)c3ccoc3)[C@@]21C,> 20,> 20,19.1,> 20,> 20
CC(=O)O[C@@H]1C[C@H]2C(C)(C)C(=O)C=C[C@]2(C)[C@H]2CC[C@@]3(C)C(c4ccoc4)=C(O)C(=O)[C@H]3[C@@]21C,> 20,> 20,> 20,> 20,> 20
CC=C(C)C(=O)O[C@H]1C[C@@H](OC(C)=O)[C@@]2(C(=O)OC)CO[C@H]3[C@H]4O[C@@H]5C6C[C@@H](O[C@@H]7OC=C[C@]67O)[C@]5(O)[C@@]4(C)[C@@H]4[C@@](OC)(C(=O)OC)OC[C@@]14[C@@H]32,> 20,> 20,> 20,> 20,> 20
COC(=O)C[C@H]1[C@]2(C)C3=C(C)[C@H](c4ccoc4)C[C@H]3O[C@@H]2[C@H](O)[C@@H]2[C@]1(C)C(=O)C=C[C@@]2(C)C(=O)OC [DEACETYLNIMBIN],> 20,> 20,> 20,> 20,11.6
COC(=O)C[C@H]1[C@]2(C)C3=C(C)[C@H](c4ccoc4)C[C@H]3O[C@@H]2[C@H](OC(C)=O)[C@@H]2[C@]1(C)C(=O)C=C[C@@]2(C)C(=O)OC [NIMBIN],> 20,> 20,15.9,> 20,
C/C=C(/C)C(=O)O[C@H]1C[C@@H](O)[C@@]2(C)CO[C@H]3[C@H]4O[C@@H]5C[C@@H](c6ccoc6)C(C)=C5[C@@]4(C)[C@H](CC(=O)OC)[C@]1(C)[C@@H]32,> 20,> 20,> 20,> 20,> 20
CCC(C)C(=O)O[C@H]1C[C@@H](OC(C)=O)[C@@]2(C(=O)OC)CO[C@H]3[C@@H](O)[C@@](C)([C@]45O[C@@]4(C)C4CC5O[C@@H]5C[C@@H](OC)C[C@]45O)[C@@H]4[C@@H](C(=O)OC)OC[C@@]14[C@@H]32 (some centres undefined),> 20,> 20,> 20,> 20,> 20
O=c1[nH]cc(F)c(=O)[nH]1 [FLUOROURACIL],> 20,> 20,> 20,> 20,9.1
CC(=O)O[C@@H]1C[C@H]2C(C)(C)C(=O)C=C[C@]2(C)[C@H]2CC[C@@]3(C)[C@H](c4ccoc4)OC(=O)[C@H]4O[C@]43[C@@]21C [GEDUNIN],8.3,16.9,> 20,> 20,5.9
CCC(C)C(=O)O[C@H]1C[C@@H](OC(C)=O)[C@@]2(C(=O)OC)CO[C@H]3[C@@H](O)[C@@](C)([C@]45O[C@@]4(C)C4CC5O[C@@H]5C[C@H](OC)C[C@]45O)[C@@H]4[C@@H](C(=O)OC)OC[C@@]14[C@@H]32 (some centres undefined) [VEPAOL],> 20,> 20,> 20,> 20,> 20
CC(=O)O[C@@H]1C[C@H]2C(C)(C)C(=O)C=C[C@]2(C)[C@H]2CC[C@@]3(C)[C@H](c4ccoc4)C(=O)[C@H]4O[C@]43[C@@]21C [EPOXYAZADIRADIONE],12.3,> 20,> 20,> 20,9.3

Compound,IC50 (SK-BR-3) [µM],IC50 [1] [µM],IC50 [2] [µM],IC50 (A549) [µM],IC50 (HL-60) [µM]
CC(=O)O[C@@H]1C[C@H]2C(C)(C)C(=O)C=C[C@]2(C)[C@H]2CC[C@]3(C)C(=CC(=O)O[C@]3(O)c3ccoc3)[C@@]21C [NIMOLICINOL],> 20,> 20,> 20,> 20,> 20
CC(=O)O[C@@H]1C[C@H]2C(C)(C)C(=O)C=C[C@]2(C)[C@H]2CC[C@]3(C)C(=CC[C@H]3[C@H]3COC(=O)C3)[C@@]21C,> 20,> 20,> 20,> 20,> 20
CC(=O)O[C@@H]1C[C@H]2C(C)(C)C(=O)C=C[C@]2(C)[C@H]2CC[C@@]3(C)OC(=O)C=C3[C@@]21C,> 20,> 20,> 20,> 20,> 20
COC(=O)C[C@H]1[C@]2(C)C3=C(C)[C@H](c4ccoc4)C[C@H]3O[C@@H]2[C@H](OC(C)=O)[C@@H]2[C@]1(C)C(=O)C=C[C@@]2(C)O,> 20,> 20,> 20,> 20,> 20
CC(=O)O[C@@H]1C[C@H]2C(C)(C)C(=O)C=C[C@]2(C)[C@H]2CC[C@]3(C)C(=CC(=O)[C@@]3(O)c3ccoc3)[C@@]21C [17-HYDROXYAZADIRADIONE],> 20,> 20,> 20,> 20,12.4
CC1(C)C(=O)C=C[C@]2(C)[C@H]3CC[C@]4(C)C(=CC(=O)O[C@@]4(O)c4ccoc4)[C@]3(C)[C@H](O)C[C@@H]12,> 20,> 20,> 20,> 20,> 20
CC=C(C)C(=O)O[C@@H]1[C@@H]2OC[C@]3(C)[C@H](OC(C)=O)C[C@H](O)[C@](C)([C@H]4CC[C@@](C)([C@@H](C)[C@H]5COC(=O)C5)C[C@]14C)[C@@H]23,> 20,> 20,> 20,> 20,> 20
COC(=O)C[C@H]1[C@]2(C)C3=C(C)[C@H](c4ccoc4)C[C@H]3O[C@@H]2[C@@H]2OC[C@]3(C)[C@H](OC(C)=O)C[C@H](OC(=O)/C=C/c4ccccc4)[C@@]1(C)[C@@H]23 [OHCHININ ACETATE],> 20,> 20,> 20,> 20,9.9
CC1(C)C(=O)C=C[C@]2(C)[C@H]3CC[C@@]4(C)[C@H](c5ccoc5)OC(=O)[C@H]5O[C@]54[C@]3(C)[C@H](O)C[C@@H]12 [DEACETYLGEDUNIN],12,16.9,> 20,> 20,> 20
C/C=C(/C)C(=O)O[C@H]1C[C@@H](OC(C)=O)[C@@]2(C)CO[C@H]3[C@H]4O[C@@H]5C[C@@H](c6ccoc6)C(C)=C5[C@@]4(C)[C@H](CC(=O)OC)[C@]1(C)[C@@H]32 [SALANNIN],> 20,> 20,> 20,> 20,> 20
CC1(C)C(=O)C=C[C@]2(C)[C@H]3CC[C@]4(C)C(=CC(=O)[C@H]4c4ccoc4)[C@]3(C)[C@H](OC(=O)c3ccccc3)C[C@@H]12,> 20,> 20,4,> 20,5.3
CC1(C)C(=O)C=C[C@]2(C)[C@H]3CC[C@]4(C)C(=CC(=O)[C@H]4c4ccoc4)[C@]3(C)[C@H](O)C[C@@H]12 [NIMBOCINOL],> 20,> 20,> 20,> 20,> 20
C/C=C(\C)C(=O)O[C@@H]1C[C@H](O)[C@]23CO[C@H](C(=O)OC)[C@H]2[C@](C)([C@]24O[C@@]2(C)[C@H]2C[C@@H]4O[C@@H]4OC=C[C@@]42O)[C@H](O)[C@@H]2OC[C@@]1(C(=O)OC)[C@H]23 [AZADIRACHTIN B],> 20,> 20,> 20,> 20,> 20
CC(=O)O[C@@H]1C[C@H]2C(C)(C)C(=O)C=C[C@]2(C)[C@H]2CC[C@]3(C)C(=CC(=O)[C@H]3c3ccoc3)[C@@]21C [AZADIRADIONE],15.9,> 20,> 20,> 20,14.7
CC(=O)O[C@@H]1C[C@H]2C(C)(C)C(=O)C=C[C@]2(C)[C@H]2CC[C@@]3(C)CC(=O)C=C3[C@@]21C [DESFURANOAZADIRADIONE],> 20,> 20,> 20,> 20,19.8
